# pIC50: −log10 of the molar value.
# Legend:
# [1] = biological target: T1, M-phase inducer phosphatase 1 (Homo sapiens, UniProt P30304); assay: (§1) Inhibitory activity tested against cell division cycle 25A (assay using fluorescein diphosphate (FDP) as substrate)
# T1 sequence (P30304 whole entry): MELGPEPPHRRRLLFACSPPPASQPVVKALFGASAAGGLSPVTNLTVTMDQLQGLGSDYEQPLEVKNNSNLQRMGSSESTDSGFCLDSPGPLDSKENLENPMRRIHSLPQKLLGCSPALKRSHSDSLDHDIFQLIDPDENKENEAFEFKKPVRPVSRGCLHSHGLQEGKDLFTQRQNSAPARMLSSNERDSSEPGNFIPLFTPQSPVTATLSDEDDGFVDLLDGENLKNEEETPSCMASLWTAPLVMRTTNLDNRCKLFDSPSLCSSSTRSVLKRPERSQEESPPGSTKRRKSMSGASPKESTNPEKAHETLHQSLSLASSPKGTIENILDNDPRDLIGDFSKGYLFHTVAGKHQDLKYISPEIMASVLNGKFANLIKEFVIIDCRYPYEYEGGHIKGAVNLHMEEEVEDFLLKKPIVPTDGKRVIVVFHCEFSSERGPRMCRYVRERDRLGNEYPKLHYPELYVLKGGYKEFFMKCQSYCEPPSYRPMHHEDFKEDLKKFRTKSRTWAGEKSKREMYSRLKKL
# Method in brief: (§2)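 Recombinant human GST-Cdc25A fusion protein, each batch calibrated so that FDP was dephosphorylated linearly over 20 min. Fluorescein diphosphate was the substrate. Reactions ran 15 min at 25 °C in the dark and were stopped with sodium orthovanadate. IC50 came from at least two independent runs, each in triplicate.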
# [2] = biological target: T2, M-phase inducer phosphatase 1 (Homo sapiens) (UniProt P30304); assay: as §1; details: concentration not given here
# T2 sequence (whole entry): T1 sequence (P30304 whole entry)
# Method in brief: as §2, with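 “orthovanadate. Fluorescein monophosphate was read at 485 nm excitation and 530 nm emission.” for “orthovanadate.”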
Structure (SMILES),pIC50 [1],inhibition [2]
C=C(CCC(CC#N)OCC)[C@H]1CC[C@]2(C)[C@@H](C(C)CCCC(C)C)CC[C@H]2[C@@H]1CC(=O)O (stereo not given in full),5.54,
CCOC(=O)C(C)SC(=S)O[C@H]1CC[C@@]2(C)[C@@H](CC[C@@H]3[C@@H]2CC[C@]2(C)[C@@H]([C@H](C)CCCC(C)C)CC[C@@H]32)C1 (stereo not given in full),< 4.00,
CC(C)CCC[C@@H](C)[C@H]1CC[C@H]2[C@H](CC(=O)O)[C@@H]([C@@]3(C)CCC=CC3=O)CC[C@]12C,5.02,
COC(CC#N)CC[C@@]1(C)OC(=O)C[C@H]2[C@@H]3CC[C@H]([C@H](C)CCCC(C)C)[C@@]3(C)CC[C@@H]21 (stereo not given in full),4.98,
CC(C)CCC[C@@H](C)[C@H]1CC[C@H]2[C@@H]3CC[C@H]4C[C@@H](OCC(=O)O)CC[C@]4(C)[C@H]3CC[C@]12C,6.15,

# Now from value to compound:
pIC50 [1],inhibition [2],Structure (SMILES)
5.03,,CC(=O)OC1CC[C@](C)([C@H]2CC[C@]3(C)[C@@H]([C@H](C)CCCC(C)C)CC[C@H]3[C@@H]2CC(=O)O)C(=O)C1 (stereo not given in full)
5.62,,C/C(=C/CCCC#N)[C@H]1CC[C@]2(C)[C@@H](C(C)CCCC(C)C)CC[C@H]2[C@@H]1CC(=O)O (stereo not given in full)
,16%,CC(C)CCC[C@@H](C)[C@H]1CC[C@H]2[C@@H]3CC[C@H]4CC(NCCCC(=O)O)CC[C@]4(C)[C@H]3CC[C@]12C (stereo not given in full)
6.05,,CC(C)CCC[C@@H](C)[C@H]1CC[C@H]2[C@@H]3CC[C@H]4C[C@@H](OC(=S)SCC(=O)O)CC[C@]4(C)[C@H]3CC[C@]12C
,18%,CC(C)CCC[C@@H](C)[C@H]1CC[C@H]2[C@@H]3CC[C@H]4C[C@@H](OC(=O)Nc5ccccc5)CC[C@]4(C)[C@H]3CC[C@]12C
